According to ChEMBL document CHEMBL1124495 (1989):
Converted amounts (≈) assume the structure as drawn.

system: Escherichia coli; experiment: Activity was determined after peroral administration against Escherichia coli #311(MP) in mouse protection test; assay type: functional; conditions: po
Method in brief: (§1)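 CD-1 female mice (20 ± 2 g) infected intraperitoneally with 0.5 mL standardized bacterial suspension: E. coli #311 in trypticase-soy broth, S. aureus Smith in 5% hog gastric mucin. Treated 0.5 h post-infection, oral or subcutaneous, 2-fold dose increments in 0.5 mL 0.2% aqueous agar, five mice per dose. 7-day survival pooled from three tests; ED50 by probit analysis.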

SMILES	ED50
CN1CCN(c2c(F)c(F)c3c(=O)c(C(=O)O)cn(C4CC4)c3c2F)CC1	0.5 mg/kg
CCn1cc(C(=O)O)c(=O)c2cc(F)c(N3CCN(C)CC3)cc21 [PEFLOXACIN]	1.1 mg/kg

system: Escherichia coli; experiment: Activity was determined after subcutaneous administration against Escherichia coli #311(MP) in mouse protection test; assay type: functional; conditions: sc; method in brief: as §1

SMILES	ED50
CN1CCN(c2c(F)c(F)c3c(=O)c(C(=O)O)cn(C4CC4)c3c2F)CC1	0.35 mg/kg
CCn1cc(C(=O)O)c(=O)c2cc(F)c(N3CCN(C)CC3)cc21 [PEFLOXACIN]	0.4 mg/kg

system: Escherichia coli; experiment: Antibacterial activity carried out in vitro against Escherichia coli #311(MP); assay type: functional; conditions: not given

SMILES	MIC
CCn1cc(C(=O)O)c(=O)c2c(N3CCOCC3)c(F)c(F)c(F)c21	> 128 µg/mL
CCn1cc(C(=O)O)c(=O)c2c(N3CCN(C)CC3)c(F)c(F)c(F)c21	> 128 µg/mL
CC(C)n1cc(C(=O)O)c(=O)c2c(F)c(F)c(N3CCN(C)CC3)c(F)c21	4 µg/mL (≈ 10.4 µM)
CCn1cc(C(=O)O)c(=O)c2c(F)c(F)c(N3CCN(C)CC3)c(F)c21	0.25 µg/mL (≈ 0.677 µM)
CN1CCN(c2c(F)c(F)c3c(=O)c(C(=O)O)cn(C4CC4)c3c2F)CC1	0.03 µg/mL (≈ 0.0787 µM)

system: Escherichia coli; experiment: Antibacterial activity carried out in vitro against Escherichia coli ATCC 25922; assay type: functional; conditions: not given

SMILES	MIC
CCn1cc(C(=O)O)c(=O)c2c(N3CCOCC3)c(F)c(F)c(F)c21	> 128 µg/mL
CCn1cc(C(=O)O)c(=O)c2c(N3CCN(C)CC3)c(F)c(F)c(F)c21	> 128 µg/mL
CC(C)n1cc(C(=O)O)c(=O)c2c(F)c(F)c(N3CCN(C)CC3)c(F)c21	4 µg/mL (≈ 10.4 µM)
CCn1cc(C(=O)O)c(=O)c2c(F)c(F)c(N3CCN(C)CC3)c(F)c21	0.12 µg/mL (≈ 0.325 µM)
CN1CCN(c2c(F)c(F)c3c(=O)c(C(=O)O)cn(C4CC4)c3c2F)CC1	0.015 µg/mL (≈ 0.0393 µM)
CCn1cc(C(=O)O)c(=O)c2cc(F)c(N3CCN(C)CC3)cc21 [PEFLOXACIN]	0.06 µg/mL (≈ 0.18 µM)

system: Escherichia coli; experiment: Antibacterial activity carried out in vitro against Escherichia coli MOR 84-20; assay type: functional; conditions: not given

SMILES	MIC
CCn1cc(C(=O)O)c(=O)c2c(N3CCOCC3)c(F)c(F)c(F)c21	> 128 µg/mL
CCn1cc(C(=O)O)c(=O)c2c(N3CCN(C)CC3)c(F)c(F)c(F)c21	> 128 µg/mL
CC(C)n1cc(C(=O)O)c(=O)c2c(F)c(F)c(N3CCN(C)CC3)c(F)c21	4 µg/mL (≈ 10.4 µM)
CCn1cc(C(=O)O)c(=O)c2c(F)c(F)c(N3CCN(C)CC3)c(F)c21	0.25 µg/mL (≈ 0.677 µM)
CN1CCN(c2c(F)c(F)c3c(=O)c(C(=O)O)cn(C4CC4)c3c2F)CC1	0.06 µg/mL (≈ 0.157 µM)

system: Enterobacter cloacae; experiment: Antibacterial activity carried out in vitro against Enterobacter cloacae VHG 84-39; assay type: functional; conditions: not given

SMILES	MIC
CCn1cc(C(=O)O)c(=O)c2c(N3CCOCC3)c(F)c(F)c(F)c21	> 128 µg/mL
CCn1cc(C(=O)O)c(=O)c2c(N3CCN(C)CC3)c(F)c(F)c(F)c21	> 128 µg/mL
CC(C)n1cc(C(=O)O)c(=O)c2c(F)c(F)c(N3CCN(C)CC3)c(F)c21	8 µg/mL (≈ 20.9 µM)
CCn1cc(C(=O)O)c(=O)c2c(F)c(F)c(N3CCN(C)CC3)c(F)c21	0.5 µg/mL (≈ 1.35 µM)
CN1CCN(c2c(F)c(F)c3c(=O)c(C(=O)O)cn(C4CC4)c3c2F)CC1	0.06 µg/mL (≈ 0.157 µM)

system: Klebsiella pneumoniae; experiment: Antibacterial activity carried out in vitro against Klebsiella pneumoniae CMC 84-31; assay type: functional; conditions: not given

SMILES	MIC
CCn1cc(C(=O)O)c(=O)c2c(N3CCOCC3)c(F)c(F)c(F)c21	> 128 µg/mL
CCn1cc(C(=O)O)c(=O)c2c(N3CCN(C)CC3)c(F)c(F)c(F)c21	> 128 µg/mL
CC(C)n1cc(C(=O)O)c(=O)c2c(F)c(F)c(N3CCN(C)CC3)c(F)c21	8 µg/mL (≈ 20.9 µM)
CCn1cc(C(=O)O)c(=O)c2c(F)c(F)c(N3CCN(C)CC3)c(F)c21	0.5 µg/mL (≈ 1.35 µM)
CN1CCN(c2c(F)c(F)c3c(=O)c(C(=O)O)cn(C4CC4)c3c2F)CC1	0.06 µg/mL (≈ 0.157 µM)
CCn1cc(C(=O)O)c(=O)c2cc(F)c(N3CCN(C)CC3)cc21 [PEFLOXACIN]	0.25 µg/mL (≈ 0.75 µM)

system: Pseudomonas aeruginosa; experiment: Antibacterial activity carried out in vitro against Pseudomonas aeruginosa K84-16; assay type: functional; conditions: not given

SMILES	MIC
CCn1cc(C(=O)O)c(=O)c2c(N3CCOCC3)c(F)c(F)c(F)c21	> 128 µg/mL
CCn1cc(C(=O)O)c(=O)c2c(N3CCN(C)CC3)c(F)c(F)c(F)c21	> 128 µg/mL
CC(C)n1cc(C(=O)O)c(=O)c2c(F)c(F)c(N3CCN(C)CC3)c(F)c21	> 128 µg/mL
CCn1cc(C(=O)O)c(=O)c2c(F)c(F)c(N3CCN(C)CC3)c(F)c21	32 µg/mL (≈ 86.6 µM)
CN1CCN(c2c(F)c(F)c3c(=O)c(C(=O)O)cn(C4CC4)c3c2F)CC1	4 µg/mL (≈ 10.5 µM)
CCn1cc(C(=O)O)c(=O)c2cc(F)c(N3CCN(C)CC3)cc21 [PEFLOXACIN]	4 µg/mL (≈ 12 µM)

system: Serratia marcescens; experiment: Antibacterial activity carried out in vitro against Serratia marcescens MOR 84-41; assay type: functional; conditions: not given

SMILES	MIC
CCn1cc(C(=O)O)c(=O)c2c(N3CCOCC3)c(F)c(F)c(F)c21	> 128 µg/mL
CCn1cc(C(=O)O)c(=O)c2c(N3CCN(C)CC3)c(F)c(F)c(F)c21	> 128 µg/mL
CC(C)n1cc(C(=O)O)c(=O)c2c(F)c(F)c(N3CCN(C)CC3)c(F)c21	4 µg/mL (≈ 10.4 µM)
CCn1cc(C(=O)O)c(=O)c2c(F)c(F)c(N3CCN(C)CC3)c(F)c21	0.25 µg/mL (≈ 0.677 µM)
CN1CCN(c2c(F)c(F)c3c(=O)c(C(=O)O)cn(C4CC4)c3c2F)CC1	0.06 µg/mL (≈ 0.157 µM)

system: Staphylococcus aureus; experiment: Activity was determined after peroral administration against Staphylococcus aureus Smith(MP) in mouse protection test; assay type: functional; conditions: po; method in brief: as §1

SMILES	ED50
CN1CCN(c2c(F)c(F)c3c(=O)c(C(=O)O)cn(C4CC4)c3c2F)CC1	3.6 mg/kg
CCn1cc(C(=O)O)c(=O)c2cc(F)c(N3CCN(C)CC3)cc21 [PEFLOXACIN]	3.1 mg/kg

system: Staphylococcus aureus; experiment: Activity was determined after subcutaneous administration against Staphylococcus aureus Smith(MP) in mouse protection test; assay type: functional; conditions: sc; method in brief: as §1

SMILES	ED50
CN1CCN(c2c(F)c(F)c3c(=O)c(C(=O)O)cn(C4CC4)c3c2F)CC1	2.1 mg/kg
CCn1cc(C(=O)O)c(=O)c2cc(F)c(N3CCN(C)CC3)cc21 [PEFLOXACIN]	2 mg/kg

system: Staphylococcus aureus; experiment: Antibacterial activity carried out in vitro against Staphylococcus aureus ATCC 29213; assay type: functional; conditions: not given

SMILES	MIC
CCn1cc(C(=O)O)c(=O)c2c(N3CCOCC3)c(F)c(F)c(F)c21	128 µg/mL (≈ 359 µM)
CCn1cc(C(=O)O)c(=O)c2c(N3CCN(C)CC3)c(F)c(F)c(F)c21	> 128 µg/mL
CC(C)n1cc(C(=O)O)c(=O)c2c(F)c(F)c(N3CCN(C)CC3)c(F)c21	64 µg/mL (≈ 167 µM)
CCn1cc(C(=O)O)c(=O)c2c(F)c(F)c(N3CCN(C)CC3)c(F)c21	2 µg/mL (≈ 5.42 µM)
CN1CCN(c2c(F)c(F)c3c(=O)c(C(=O)O)cn(C4CC4)c3c2F)CC1	0.5 µg/mL (≈ 1.31 µM)
CCn1cc(C(=O)O)c(=O)c2cc(F)c(N3CCN(C)CC3)cc21 [PEFLOXACIN]	0.5 µg/mL (≈ 1.5 µM)

system: Staphylococcus aureus; experiment: Antibacterial activity carried out in vitro against Staphylococcus aureus K82-26; assay type: functional; conditions: not given

SMILES	MIC
CCn1cc(C(=O)O)c(=O)c2c(N3CCOCC3)c(F)c(F)c(F)c21	32 µg/mL (≈ 89.8 µM)
CCn1cc(C(=O)O)c(=O)c2c(N3CCN(C)CC3)c(F)c(F)c(F)c21	> 128 µg/mL
CC(C)n1cc(C(=O)O)c(=O)c2c(F)c(F)c(N3CCN(C)CC3)c(F)c21	16 µg/mL (≈ 41.7 µM)
CCn1cc(C(=O)O)c(=O)c2c(F)c(F)c(N3CCN(C)CC3)c(F)c21	2 µg/mL (≈ 5.42 µM)
CN1CCN(c2c(F)c(F)c3c(=O)c(C(=O)O)cn(C4CC4)c3c2F)CC1	0.5 µg/mL (≈ 1.31 µM)
CCn1cc(C(=O)O)c(=O)c2cc(F)c(N3CCN(C)CC3)cc21 [PEFLOXACIN]	0.5 µg/mL (≈ 1.5 µM)

system: Staphylococcus aureus; experiment: Antibacterial activity carried out in vitro against Staphylococcus aureus Smith(MP); assay type: functional; conditions: not given

SMILES	MIC
CCn1cc(C(=O)O)c(=O)c2c(N3CCOCC3)c(F)c(F)c(F)c21	64 µg/mL (≈ 180 µM)
CCn1cc(C(=O)O)c(=O)c2c(N3CCN(C)CC3)c(F)c(F)c(F)c21	> 128 µg/mL
CC(C)n1cc(C(=O)O)c(=O)c2c(F)c(F)c(N3CCN(C)CC3)c(F)c21	32 µg/mL (≈ 83.5 µM)
CCn1cc(C(=O)O)c(=O)c2c(F)c(F)c(N3CCN(C)CC3)c(F)c21	2 µg/mL (≈ 5.42 µM)
CN1CCN(c2c(F)c(F)c3c(=O)c(C(=O)O)cn(C4CC4)c3c2F)CC1	0.25 µg/mL (≈ 0.656 µM)
CCn1cc(C(=O)O)c(=O)c2cc(F)c(N3CCN(C)CC3)cc21 [PEFLOXACIN]	0.25 µg/mL (≈ 0.75 µM)

system: Staphylococcus aureus; experiment: Antibacterial activity carried out in vitro against Staphylococcus aureus VGH 84-47; assay type: functional; conditions: not given

SMILES	MIC
CCn1cc(C(=O)O)c(=O)c2c(N3CCOCC3)c(F)c(F)c(F)c21	128 µg/mL (≈ 359 µM)
CCn1cc(C(=O)O)c(=O)c2c(N3CCN(C)CC3)c(F)c(F)c(F)c21	> 128 µg/mL
CC(C)n1cc(C(=O)O)c(=O)c2c(F)c(F)c(N3CCN(C)CC3)c(F)c21	32 µg/mL (≈ 83.5 µM)
CCn1cc(C(=O)O)c(=O)c2c(F)c(F)c(N3CCN(C)CC3)c(F)c21	2 µg/mL (≈ 5.42 µM)
CN1CCN(c2c(F)c(F)c3c(=O)c(C(=O)O)cn(C4CC4)c3c2F)CC1	0.5 µg/mL (≈ 1.31 µM)
CCn1cc(C(=O)O)c(=O)c2cc(F)c(N3CCN(C)CC3)cc21 [PEFLOXACIN]	0.5 µg/mL (≈ 1.5 µM)

system: Enterococcus faecalis; experiment: Antibacterial activity carried out in vitro against Streptococcus faecalis UCI 85-30; assay type: functional; conditions: not given

SMILES	MIC
CCn1cc(C(=O)O)c(=O)c2c(N3CCOCC3)c(F)c(F)c(F)c21	> 128 µg/mL
CCn1cc(C(=O)O)c(=O)c2c(N3CCN(C)CC3)c(F)c(F)c(F)c21	> 128 µg/mL
CC(C)n1cc(C(=O)O)c(=O)c2c(F)c(F)c(N3CCN(C)CC3)c(F)c21	> 128 µg/mL
CCn1cc(C(=O)O)c(=O)c2c(F)c(F)c(N3CCN(C)CC3)c(F)c21	32 µg/mL (≈ 86.6 µM)
CN1CCN(c2c(F)c(F)c3c(=O)c(C(=O)O)cn(C4CC4)c3c2F)CC1	4 µg/mL (≈ 10.5 µM)
CCn1cc(C(=O)O)c(=O)c2cc(F)c(N3CCN(C)CC3)cc21 [PEFLOXACIN]	4 µg/mL (≈ 12 µM)
